The record followed here is ChEMBL document CHEMBL4028809, “Dual-tail approach to discovery of novel carbonic anhydrase IX inhibitors by simultaneously matching the hydrophobic and hydrophilic halves of the active site” (Eur J Med Chem, 2017).

Molecules are shown by their SMILES. Activity calls are given as the source filed them. The rule behind the calls is not given here.

One experiment addresses Carbonic anhydrase 9 (Homo sapiens, UniProt Q16790). Nature of the experiment: Inhibition of recombinant human carbonic anhydrase 9 using 4-nitrophenylacetate as substrate pretreated for 15 mins prior to test by spectrophotometric method.
The subject of experiment [1] is HT-29. Nature of the experiment: Cytotoxicity against human HT-29 cells assessed as cell viability at 100 uM after 72 hrs under normoxic condition by MTT assay relative to control. Type of experiment: functional. The settings on record: for viability at 100 µM: HT-29, 72 h, read-out: Activity. Put shortly: (§1)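 HT-29 or MDA-MB-231 cells seeded at 5 × 10^4 per well and stabilized 24 h at 37 °C, then exposed to a single 0.1 mM dose for 72 h, in hypoxia (0.5% O2, 5% CO2, balance N2, modular chamber) or normoxia (20% O2, 5% CO2). MTT at 5 mg/mL added for 4 h; formazan dissolved in DMSO; absorbance read at 540 nm.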

Experiment [2] deals with HT-29. Nature of the experiment: Cytotoxicity against human HT-29 cells assessed as cell viability at 100 uM after 72 hrs under hypoxic condition condition by MTT assay relative to control. The experiment is classed as functional. The settings on record: for viability at 100 µM: HT-29, 72 h, read-out: Activity. Put shortly:
as §1
A general note: Tetrazolium dyes change colour on reduction, which living cells bring about.

Experiment [3] concerns MDA-MB-231. Nature of the experiment: Cytotoxicity against human MDA-MB-231 cells assessed as cell viability at 100 uM after 72 hrs under normoxic condition by MTT assay. Conditions: for viability at 100 µM: MDA-MB-231, 72 h, read-out: Activity. Type of experiment: functional. The gist of the method: as §1
In experiment [4] the test system is MDA-MB-231. Nature of the experiment: Cytotoxicity against human MDA-MB-231 cells assessed as cell viability at 100 uM after 72 hrs under hypoxic condition by MTT assay. The experiment is classed as functional. The settings on record: for viability at 100 µM: MDA-MB-231, 72 h, read-out: Activity. Put shortly:
as §1

Another experiment deals with Carbonic anhydrase 2 (Homo sapiens, UniProt P00918). Nature of the experiment: Inhibition of recombinant human carbonic anhydrase 2 using 4-nitrophenylacetate as substrate pretreated for 15 mins prior to test by spectrophotometric method.

Usually IC50 stands for the concentration needed to halve the response being measured. As for `COc1cccc(/C=C/C(=O)N[C@@H]2[C@@H](O)[C@H](O)[C@@H](CO)O[C@H]2NC(=S)Nc2ccc(S(N)(=O)=O)cc2)c1OC`, at Carbonic anhydrase 9, the 50% inhibitory concentration (IC50) was 0.033 µM. Further, the viability at 100 µM in the experiment with HT-29 [1] was in the range of 73 to 79%; in the experiment with HT-29 [2] it was 63 to 77%; in the experiment on MDA-MB-231 [3] it was 89 to 99%; in the experiment on MDA-MB-231 [4], 69.5 to 79.9%.
The matching figures for `COc1cc(OC)c(OC)cc1/C=C/C(=O)N[C@@H]1[C@@H](O)[C@H](O)[C@@H](CO)O[C@H]1NC(=S)Nc1ccc(S(N)(=O)=O)cc1`: 0.037 µM, 73 to 79%, 63 to 77%, 89 to 99% and 69.5 to 79.9%.
For `COc1ccc(/C=C/C(=O)N[C@@H]2[C@@H](O)[C@H](O)[C@@H](CO)O[C@H]2NC(=S)Nc2ccc(S(N)(=O)=O)cc2)cc1`, in that order: 0.152 µM, 73 to 79%, 63 to 77%, 89 to 99% and 69.5 to 79.9%.
Turning to `COc1ccc(/C=C/C(=O)N[C@@H]2[C@@H](O)[C@H](O)[C@@H](CO)O[C@H]2NC(=S)Nc2ccc(S(N)(=O)=O)cc2)c(OC)c1`, the half-inhibitory concentration (IC50) at Carbonic anhydrase 9 amounted to 0.007 µM. In addition, the result with HT-29 [1], in the experiment with HT-29 [2], in the experiment on MDA-MB-231 [3] and with MDA-MB-231 [4] was inactive.
Regarding `COc1ccccc1/C=C/C(=O)N[C@@H]1[C@@H](O)[C@H](O)[C@@H](CO)O[C@H]1NC(=S)Nc1ccc(S(N)(=O)=O)cc1`, the IC50 on Carbonic anhydrase 9 came to 0.06 µM. Also, the viability at 100 µM was 73 to 79% with HT-29 [1], 63 to 77% with HT-29 [2], 89 to 99% in the experiment with MDA-MB-231 [3] and 69.5 to 79.9% with MDA-MB-231 [4].
For `COc1cc(/C=C/C(=O)N[C@@H]2[C@@H](O)[C@H](O)[C@@H](CO)O[C@H]2NC(=S)Nc2ccc(S(N)(=O)=O)cc2)cc(OC)c1OC`, in that order: 0.046 µM, 73 to 79%, 63 to 77%, 89 to 99% and 69.5 to 79.9%.
For the molecule `N[C@@H]1[C@@H](O)[C@H](O)[C@@H](CO)O[C@H]1NC(=S)Nc1ccc(S(N)(=O)=O)cc1`, the half-maximal inhibitory concentration (IC50) on Carbonic anhydrase 2 stood at 0.203 µM; at Carbonic anhydrase 9 it was 0.667 µM.
For `COc1ccc(/C=C/C(=O)O)cc1` [4-METHOXYCINNAMIC ACID], in that order: 760 µM and 850 µM.
In the case of `COc1cccc(/C=C/C(=O)N[C@@H]2[C@@H](O)[C@H](O)[C@@H](CO)O[C@H]2NC(=S)Nc2ccc(S(N)(=O)=O)cc2)c1`, the concentration for half-maximal inhibition (IC50) on Carbonic anhydrase 9 was 0.095 µM. The viability at 100 µM in the experiment on HT-29 [1] is 73 to 79%; in the experiment on HT-29 [2] it was 63 to 77%; with MDA-MB-231 [3] it was 89 to 99%; in the experiment with MDA-MB-231 [4], 69.5 to 79.9%.
On to `CC(=O)Nc1nnc(S(N)(=O)=O)s1`, for which the result in the experiment on HT-29 [1], with HT-29 [2], with MDA-MB-231 [3] and with MDA-MB-231 [4] was inactive.
Turning to `COc1ccc(/C=C/C(=O)N[C@H]2[C@H](OC)O[C@H](CO)[C@@H](O)[C@@H]2O)cc1`, on Carbonic anhydrase 9, the IC50 came out at 20 µM.
